Screening data as filed in PubChem BioAssay.
MT1-MMP act inh = blocks activation of human MT1-MMP; P50281; HT1080 RFP-PRO-GFP cells, GFP/RFP ratio fluorescence, overnight; percent of plate control window, DMSO zero; GFP/RFP ratio change, % at 20 µM; actives 0.061% (n = 360,000); AID 651647;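 active means GFP/RFP ratio change of at least 30% with cell ATP level not reduced by more than half and red fluorescence within 50% of control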
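Assay system: HT1080 RFP-PRO-GFP cells. Benchmarks: DMSO vehicle wells and RFP-L50D-GFP reporter cell wells. Times: overnight cell settling, then overnight compound exposure, 37 °C, 5% CO2. Compound: 20 µM single dose, 1% DMSO. Read-out basis: GFP/RFP fluorescence ratio.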
MsrA act = bovine methionine sulfoxide reductase A activation | purified bovine MsrA, absorbance read-out | actives 0.3% (n = 360,000) | activation, % at 10.6 µM | AID 602163; in the data active means activation above about 7.5%;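 further: 0% = vehicle and 100% = reference activator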
SKN-1 block = blocks SKN-1 activity in C. elegans | actives 0.49% (n = 360,000) | inhibition, % at 21.8 µM | C. elegans VP596 Pgst-4::GFP/RFP ratio, acrylamide-induced, 24 h;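 active means interference check ratio from 0.5 to 1.5 plus GFP to RFP signal ratio inhibition reaching or exceeding a fixed threshold, cut at about 30% in these data, passing the limit was not always enough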
MsrA inh = inhibitors of bovine MsrA. purified bovine MsrA, absorbance read-out. inhibition, % at 15.5 µM. actives 0.75% (n = 360,000). AID 651718; in the data active means inhibition above about 4.5%;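 further: 0% = vehicle wells with enzyme and 100% = reference inhibitor wells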
p-CIP stab down = compounds decreasing mouse p/CIP protein stability | F442A p/CIP-EGFP cells, EGFP fluorescence, 16 h | Q05BA5 | actives 0.01% (n = 290,000) | decrease of EGFP signal, % at 10 µM;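 active means EGFP signal decrease of at least 30% at 10 µM or well 3 SD below plate mean, unless failing retest; inactive means the rest, including hits failing retest or dose response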
The depositor's hits bear a star; . = not tested or not shown. Sampled rows, rich in hits. Any-hit rate of the full collection: about 1.6%.

SMILES | MT1-MMP act inh | MsrA act | SKN-1 block | MsrA inh | p-CIP stab down
COc1ccc([C@H]2CC(=O)C=C(/C=C/c3ccccc3)C2)cc1OC | 11 | 0 | 5 | 4.6* | .
COCCCNC(=O)c1cccs1 | 2 | -1 | 18 | 1 | 1
CC(C)CN1C(=O)c2ccccc2C1(O)Cc1ccccc1 (stereo not drawn) | -5 | -5 | 3 | 0 | 4
Cc1ccc(NC(=O)NNC(=O)CSC2CCc3ccccc32)c(C)c1 (stereo not drawn) | . | . | . | 1 | .
c1cnc2ccc(-c3ccc4ncccc4c3)cc2c1 | -4 | -8 | 74* | -1 | 3
Clc1ccc(Cn2cc(Br)cn2)cc1Cl | -2 | -1 | 47* | -1 | 5
Cc1c(CCOC(=O)CC23CC4CC(CC(C4)C2)C3)sc[n+]1CC(=O)c1ccccc1 | -10 | 0 | -1 | 2 | -3
Cc1nccc(-c2sc(-c3cccs3)nc2C)n1 | -1 | -9 | 39* | 3 | -56
C=CCNc1cccc2c1S(=O)(=O)N[C@@H](CC(C)C)CO2 | . | . | . | -1 | .
Clc1ccc(N2CCN(/N=C/c3ccncc3)CC2)cc1 | 6 | -4 | 62* | 2 | -6
Cc1nc(-c2ccccc2)[nH]c(=O)c1Oc1ccc(Cl)cc1Cl | -5 | -1 | -3 | 1 | -3
Cc1cc(Cl)cc(C)c1OCCCCN1CCOCC1 | 7 | -1 | 43* | -1 | -4
O=C1N/C(=N/N=C/c2ccco2)SC1Cc1ccccc1 (stereo not drawn) | 2 | -4 | -6 | 4.6* | 10
Cc1ccc(OCC(=O)Sc2ccc(C)cc2)cc1 | -12 | -4 | 56* | 1 | -9
CC(=C/c1ccco1)/C=N/N1CCN(c2ccccc2)CC1 | 1 | -1 | 36* | 2 | -14
Cn1cccc1/C=C1\SC(=S)N(NC(=O)c2cccc(Cl)c2)C1=O | -8 | -6 | 38* | 2 | 6
CCN(CC(=O)Nc1ccc([N+](=O)[O-])cc1OC)c1ccccc1 | 0 | -3 | 12 | 4.8* | 18
O=C(Nc1nc(-c2ccccc2)cs1)c1cccs1 | -43 | -2 | 63* | 1 | 3
CCCCC(CC)CN=C(N)NC(N)=NCCCCCCN=C(N)NC(N)=NCC(CC)CCCC (stereo not drawn) | . | 9.7* | 38* | . | .
COC(=O)C(Cc1ccc(O)cc1)NS(=O)(=O)Cc1ccccc1 (stereo not drawn) | . | . | . | -1 | .
Brc1ccc(-n2cnc(-c3ccccc3)c2)cc1 | 2 | -3 | 40* | 0 | 8
COC(=O)[C@]12C[C@H](CC(=O)N3CCN(C(=O)C4CC4)CC3)C(=O)N(Cc3ccccc3)C1=C[C@H](C1CCCC1)O[C@@H]2C | . | . | . | 0 | .
CC(Sc1ncnc2sc(-c3ccccc3)cc12)C(=O)N1CCNC1=O (stereo not drawn) | -5 | -4 | 10 | 0 | .
N#C/C(=N\Nc1ccccc1)C(N)=S | 2 | -11 | -5 | 1 | -14
COC(=O)c1cc2c(c3c4ccccc4n(S(=O)(=O)c4ccccc4)c13)C(=O)N(Cc1ccc(N(C)C)cc1)C2 | . | . | . | 1 | .
SMILES | MT1-MMP act inh | MsrA act | SKN-1 block | MsrA inh | p-CIP stab down
CCCC(C(=O)Nc1ccc(S(=O)(=O)N2CCOCC2)cc1)c1ccccc1 (stereo not drawn) | -9 | -2 | 37* | 0 | .
COc1cc(/C=N\N=C2/SC(CC(=O)O)C(=O)N2c2ccc(O)cc2)ccc1O (stereo not drawn) | 3 | -7 | 8 | 4 | -7
CC(=O)c1ccc(-c2ccccc2C2=CC(=O)CC(C)(C)C2=O)cc1 | . | . | . | 2 | .
CCN(CCCNC(=O)C1CCC(=O)N1Cc1ccc(F)cc1)c1cccc(C)c1 (stereo not drawn) | 10 | 11* | 1 | 0 | -7
COc1ccc(C2C3=C(N=C4SCC(=O)N42)c2ccccc2CC3)cc1OC (stereo not drawn) | 0 | -3 | 48* | 1 | -8
Cc1ccc(NS(=O)(=O)c2ccc(NC(=O)c3cccs3)cc2)cc1 | 1 | 8.2* | 0 | 0 | -11
Cn1cc(Cl)c(-c2n[nH]c(=S)n2-c2ccc(F)cc2)n1 | 3 | 0 | -5 | 0 | -10
O=C(C(=O)N1CCN(S(=O)(=O)c2cccc3ccccc23)CC1)c1cccc(C(F)(F)F)c1 | . | . | . | 0 | .
COC(=O)c1cc2c(c3c4cc(F)ccc4n(S(=O)(=O)c4ccc(C)cc4)c13)C(=O)N(Cc1ccccc1)C2 | . | . | . | 1 | .
COc1ccc(CNC(=O)C2CCN(C(=O)N(C)C)CC2)c(OC)c1 | 6 | -6 | 8 | . | 2
Cc1ccc(-n2[nH]c(C)c(C=Nc3ccc(S(=O)(=O)Nc4nccs4)cc3)c2=O)cc1C | 1 | -3 | 8 | 0 | -8
COC(=O)C1=C(C)NC(C)=C(C(=O)OC)C1c1ccc(OC(=O)c2ccco2)cc1 | 4 | 1 | 35* | 1 | 0
CCOC(=O)c1cn(CC)c2cc(N3CCCCC3)c(F)cc2c1=O | 4 | -10 | -1 | 1 | .
